This is a sample that favours compounds with a hit; in the whole collection about 1.8% have one here.
NPY1 pot ag = potentiates or activates human NPY-Y1 receptor. P25929. NPY-Y1 expressing cells, potentiator/agonist activation. activation, % at 3.6 µM. 220,000 compounds, 0.37% hits. AID 1304; in the data active = activation above about 33%, passing the limit was not always enough;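 note: cells stimulated with NPY at EC10 then isoproterenol at EC100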
NPY Y1 blocker = antagonists of human neuropeptide Y receptor Y1; P25929; HEK293-CNG Y1 cells, membrane potential fluorescence; NPY at EC95, then isoproterenol; inhibition, % at 3.6 µM; 200,000 compounds, 1% hits; AID 1040;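 active = inhibition above the campaign mean inhibition of all tested compounds plus 3 SD, cut at about 20% in these data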
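Test system: HEK293 cells co-expressing NPY Y1 receptor and cyclic-nucleotide gated channel; Also added: NPY (25 nM), isoproterenol (1 µM), Ro 20-1724 (25 µM); Compound dosing: one concentration, 3.6 µM, in 0.4% DMSO; Timing: dye 3 h, compound 60 min room temperature, stimulation 45 min; Technique: Membrane-potential fluorescent dye readout.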
NPY-Y2 antag = blocks the human neuropeptide Y Y2 receptor; P49146; AID 793; inhibition, % at 2.7 µM; NPY-Y2 expressing cells, antagonist mode; 140,000 compounds, 0.99% hits; in the data active = inhibition above about 17%
Target sequence (P49146 whole entry, looked up): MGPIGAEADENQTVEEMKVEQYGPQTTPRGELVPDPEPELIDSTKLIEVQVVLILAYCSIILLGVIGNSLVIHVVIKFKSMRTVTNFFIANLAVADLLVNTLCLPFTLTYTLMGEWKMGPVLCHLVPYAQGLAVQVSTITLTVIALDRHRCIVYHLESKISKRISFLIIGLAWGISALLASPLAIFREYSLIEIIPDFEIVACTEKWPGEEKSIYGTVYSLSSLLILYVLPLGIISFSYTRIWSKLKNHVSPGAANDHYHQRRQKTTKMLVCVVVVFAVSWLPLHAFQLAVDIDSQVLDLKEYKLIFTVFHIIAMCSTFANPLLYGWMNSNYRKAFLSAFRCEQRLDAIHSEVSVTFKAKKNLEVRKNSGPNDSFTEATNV
NPY2 pot ag = potentiators or agonists of human neuropeptide Y receptor Y2 | activation, % at 3.6 µM | cells expressing NPY-Y2, potentiator/agonist read-out | 220,000 compounds, 0.45% hits | P49146 | AID 1359; in the data active = activation above about 27%;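 note: cells stimulated with NPY near EC25 plus isoproterenol at EC100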
Numbers stand for hits; i = inactive; nt = not tested or not shown.

SMILES	NPY1 pot ag	NPY Y1 blocker	NPY-Y2 antag	NPY2 pot ag
CC(=O)NC(NC(=S)Nc1ccc(S(N)(=O)=O)cc1)C(Cl)(Cl)Cl (centres undefined)	i	nt	nt	i
O=C(/C=C/c1ccc(Cl)cc1)NC(=S)NN1CCCCC1c1cccnc1 (centres undefined)	i	i	39.9	i
CN(CCC#N)C(=O)CC(Cc1ccccc1)C1CCOC(C)(C)C1 (centres undefined)	i	nt	nt	i
COC(=O)c1cnn(-c2ccc(Cl)cc2)c1/C=N/NC(N)=S	i	nt	nt	i
COc1cc(OC)cc(C(=O)N[C@H](C(=O)Nc2nc(-c3ccc(F)c(F)c3)cs2)C(C)C)c1	i	i	nt	i
COC(=O)C(C)N(C(=O)c1ccc(Cl)cc1)c1c(C)cccc1C (centres undefined)	i	i	i	i
CN(C)C(=O)N1CCN(C(=O)N2CCOCC2)CC1	i	i	i	i
COc1ccc(CCNC(=O)C2CCN(Cc3nc(-c4ccccc4F)oc3C)CC2)cc1OC	i	i	i	i
Cc1cccc(-c2nc(=S)c3c(n2Cc2ccco2)CCCC3)c1	i	25	22	i
O=C(c1ccccc1)c1nn(-c2ccccc2)c2nnc(Cc3ccccc3)c(=O)n12	i	38	29	i
COc1ccc2c(c1)-c1c(sn(-c3ccc(OC)c(OC)c3)c1=S)C(C)(C)N2	53	i	i	38
CC(C)(O)c1cn(-c2nonc2N)nn1	i	i	i	i
CC(=O)Oc1ccc(C(c2ccc(OC(C)=O)cc2)c2ccccn2)cc1	i	102	108	i
COc1ccc2c(c1OC)C(=O)N1c3ccccc3C(=O)N(c3ccccc3)C21 (centres undefined)	i	i	23.0	i
N=c1c2c(-c3ccccc3)c(-c3ccccc3)n(Cc3ccco3)c2ncn1Cc1ccco1	i	22.4	31.8	i
CC1(C)OC(=CC=Nc2ccc(Cl)cc2)OC1(C)C	i	nt	nt	i
O=C(O)[C@H]1CCCC[C@H]1C(=O)Nc1ccc(Nc2ccccc2)cc1	48.6	i	i	34.0
Cc1ccc(C(C)C)c(OCC(O)CN2CCN(CCO)CC2)c1 (centres undefined)	101	i	i	81
C=CCn1c(SC(C)C#N)nc2sc(CC)cc2c1=O (centres undefined)	i	i	nt	i
N#C/C(C(N)=O)=c1/ccc2c(c1)N1C3=C(CCCC3)CC3CCCCC31N=2 (centres undefined)	51	i	i	47
CC(c1ccccc1)N(NC(=O)C(O)(c1ccccc1)c1ccccc1)C(=O)c1ccccc1 (centres undefined)	i	22	31	i
COc1ccc(/C=C/C(=O)NC(=S)NN2CCCCC2c2cccnc2)cc1OC (centres undefined)	i	i	i	i
O=C(c1ccccc1)c1ccc(OCCCCN2CCCCC2)cc1	i	i	i	i
O=C(Cc1cccc(C(F)(F)F)c1)NCc1ccc(Cl)cc1Cl	i	i	i	i
COc1cccc(C(=O)NC(c2ccccc2)C2CCCC2)c1 (centres undefined)	i	22	nt	i
SMILES	NPY1 pot ag	NPY Y1 blocker	NPY-Y2 antag	NPY2 pot ag
CC1=CC(C)(C)N(C(=O)C(C)N2C(=O)c3ccccc3C2=O)c2c(C)cc(C)cc21 (centres undefined)	i	27.9	18.0	i
CN1CCN(c2nc(-c3ccccc3)c3cc(Cl)ccc3n2)CC1	i	i	i	i
C=CCNC(=O)/C(C#N)=C/c1cn(-c2ccccc2)nc1-c1cccs1	i	i	i	i
CCC(=O)Nc1ccccc1C(=O)OC(c1ccccc1)c1ccccc1	i	27	24	i
CC(=O)Nc1nonc1-c1nc2ccccc2n1CCC(C)C	i	42.8	17.8	i
Cc1ccc(C)c(-n2nnnc2SCC(=O)NNC(=O)c2ccco2)c1	i	i	nt	i
COc1ccc(C2c3c(-c4ccccc4O)n[nH]c3C(=O)N2Cc2ccco2)cc1OC (centres undefined)	i	nt	nt	i
CN(C)Cc1ccccc1Sc1ccccc1Br	i	i	i	i
COc1cc2c(cc1OC)-c1cc(Nc3ccc4c(c3)OCCO4)nc(=O)n1CC2	i	i	i	i
CCOc1ccc(C(=O)Nc2cc(C)on2)cc1OCC	i	i	i	i
Cc1ccc(C(=O)N/C(=C\c2ccc(Br)cc2)c2nc(=S)[nH][nH]2)cc1	47	i	i	i
O=C(CN(c1cccc(C(F)(F)F)c1)S(=O)(=O)c1ccc(Cl)c([N+](=O)[O-])c1)NCc1ccccc1	81	i	i	61
O=C(NC(Cc1c[nH]c2ccccc12)C(=O)N/N=C/c1ccc(Cl)cc1)c1cccs1 (centres undefined)	i	i	nt	i
C=CCC1(N(C(C)=O)c2ccccc2C)CCCCC1	i	i	nt	i
COc1cc(C2C(C(=O)c3ccco3)=C(O)C(=O)N2CCc2ccccc2)ccc1O (centres undefined)	i	i	i	i
C=C(C)CNC(=S)Nc1sc2c(c1C(=O)OCC)CC(C)(C)OC2	i	i	i	i

Bioassay records from PubChem.
